Laboratory results as given in ChEMBL document CHEMBL1806372, “Cytotoxic ring A-modified steroid analogues derived from Grundmann's ketone” (Eur J Med Chem, 2011).

Tests used:
Format in all cases: functional
[1] = system: SR; assay: Growth inhibition of human SR cells after 48 hrs by sulforhodamine B assay
Outline: (§1)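 NCI 60-cell panel five-dose assay. GI50, TGI and LC50 are derived from log concentration versus % growth inhibition curves. Cell lines insensitive at the top concentration are given a ">" prefix.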

[2] = system: HOP-62; assay: Cytotoxicity against human HOP62 cells after 48 hrs by sulforhodamine B assay; conditions: HOP-62, 48 h, read-out: LC50 (the source's name)
Outline: (§2)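 NCI 60 human tumour cell line panel run to the NCI protocol. GI50, TGI and LC50 come from log concentration vs % growth inhibition curves for each cell line. Lines insensitive at the top concentration are reported with ">".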

[3] = system: KM12; assay: Growth inhibition of human KM12 cells after 48 hrs by sulforhodamine B assay; conditions: KM12, 48 h
Outline: (§3)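 From log concentration versus % growth curves, GI50 (50% decrease in net growth), TGI (total growth inhibition) and LC50 (net 50% loss of initial cells) are derived for each line.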

[4] = system: HOP-92; assay: Growth inhibition of human HOP92 cells after 48 hrs by sulforhodamine B assay; conditions: HOP-92, 48 h; outline: as §3
[5] = system: EKVX; assay: Growth inhibition of human EKVX cells after 48 hrs by sulforhodamine B assay; outline: as §3
[6] = system: SW-620; assay: Growth inhibition of human SW620 cells after 48 hrs by sulforhodamine B assay; conditions: SW-620, 48 h; outline: as §1
[7] = system: RXF 393; assay: Growth inhibition of human RXF393 cells after 48 hrs by sulforhodamine B assay; conditions: RXF 393, 48 h
Outline: (§4)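 GI50, TGI and LC50 were derived from log concentration versus % growth inhibition curves for each cell line. GI50 is the concentration giving a 50% decrease in net cell growth. Insensitive lines are reported as greater than the highest concentration.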

[8] = system: SF-295; assay: Cytotoxicity against human SF295 cells after 48 hrs by sulforhodamine B assay; conditions: SF-295, 48 h, read-out: LC50 (the source's name); outline: as §2
[9] = system: T47D; assay: Cytotoxicity against human T47D cells after 48 hrs by sulforhodamine B assay; conditions: read-out: LC50 (the source's name)
[10] = system: DU-145; assay: Cytotoxicity against human DU145 cells after 48 hrs by sulforhodamine B assay; conditions: DU-145, 48 h, read-out: LC50 (the source's name); outline: as §2
[11] = system: BT-549; assay: Growth inhibition of human BT549 cells after 48 hrs by sulforhodamine B assay; conditions: BT-549, 48 h; outline: as §3
[12] = system: OVCAR-3; assay: Growth inhibition of human OVCAR3 cells after 48 hrs by sulforhodamine B assay; conditions: OVCAR-3, 48 h; outline: as §4
[13] = system: HT-29; assay: Cytotoxicity against human HT-29 cells after 48 hrs by sulforhodamine B assay; conditions: HT-29, 48 h, read-out: LC50 (the source's name); outline: as §2
[14] = system: HL-60(TB); assay: Cytotoxicity against human HL-60(TB) cells after 48 hrs by sulforhodamine B assay; conditions: HL-60, 48 h, read-out: LC50 (the source's name); outline: as §2
[15] = system: OVCAR-3; assay: Cytotoxicity against human OVCAR3 cells after 48 hrs by sulforhodamine B assay; conditions: OVCAR-3, 48 h, read-out: LC50 (the source's name); outline: as §2
[16] = system: MDA-MB-231; assay: Cytotoxicity against human MDA-MB-231 cells after 48 hrs by sulforhodamine B assay; conditions: MDA-MB-231, 48 h, read-out: LC50 (the source's name); outline: as §2
[17] = system: MOLT-4; assay: Growth inhibition of human MOLT4 cells after 48 hrs by sulforhodamine B assay; conditions: MOLT-4, 48 h; outline: as §4
[18] = system: CCRF-CEM; assay: Growth inhibition of human CCRF-CEM cells after 48 hrs by sulforhodamine B assay; outline: as §3
[19] = system: TK-10; assay: Cytotoxicity against human TK10 cells after 48 hrs by sulforhodamine B assay; conditions: TK-10, 48 h, read-out: LC50 (the source's name)
[20] = system: T47D; assay: Growth inhibition of human T47D cells after 48 hrs by sulforhodamine B assay; outline: as §1
[21] = system: HOP-62; assay: Growth inhibition of human HOP62 cells after 48 hrs by sulforhodamine B assay; conditions: HOP-62, 48 h; outline: as §3
[22] = system: MDA-MB-231; assay: Growth inhibition of human MDA-MB-231 cells after 48 hrs by sulforhodamine B assay; conditions: MDA-MB-231, 48 h; outline: as §4
[23] = system: A498; assay: Growth inhibition of human A498 cells after 48 hrs by sulforhodamine B assay; conditions: A498, 48 h; outline: as §3
[24] = system: HCT-116; assay: Growth inhibition of human HCT116 cells after 48 hrs by sulforhodamine B assay; conditions: HCT-116, 48 h; outline: as §3
[25] = system: OVCAR-5; assay: Growth inhibition of human OVCAR5 cells after 48 hrs by sulforhodamine B assay; conditions: OVCAR-5, 48 h; outline: as §4
[26] = system: UACC-62; assay: Growth inhibition of human UACC62 cells after 48 hrs by sulforhodamine B assay; conditions: UACC-62, 48 h; outline: as §1
[27] = system: MOLT-4; assay: Cytotoxicity against human MOLT4 cells after 48 hrs by sulforhodamine B assay; conditions: MOLT-4, 48 h, read-out: LC50 (the source's name); outline: as §2
[28] = system: NCI-H23; assay: Cytotoxicity against human NCI-H23 cells after 48 hrs by sulforhodamine B assay; conditions: NCI-H23, 48 h, read-out: LC50 (the source's name); outline: as §2
[29] = system: COLO 205; assay: Growth inhibition of human COLO205 cells after 48 hrs by sulforhodamine B assay; conditions: COLO 205, 48 h; outline: as §3
[30] = Cytotoxicity against human Hs 578T cells after 48 hrs by sulforhodamine B assay; conditions: read-out: LC50 (the source's name); outline: as §2
[31] = system: HT-29; assay: Growth inhibition of human HT-29 cells after 48 hrs by sulforhodamine B assay; conditions: HT-29, 48 h; outline: as §3
[32] = system: SF-268; assay: Cytotoxicity against human SF268 cells after 48 hrs by sulforhodamine B assay; conditions: SF-268, 48 h, read-out: LC50 (the source's name); outline: as §2
[33] = system: NCI-H322M; assay: Growth inhibition of human NCI-H322M cells after 48 hrs by sulforhodamine B assay; outline: as §4
[34] = system: SF-539; assay: Cytotoxicity against human SF539 cells after 48 hrs by sulforhodamine B assay; conditions: SF-539, 48 h, read-out: LC50 (the source's name); outline: as §2
[35] = system: PC-3; assay: Cytotoxicity against human PC3 cells after 48 hrs by sulforhodamine B assay; conditions: PC-3, 48 h, read-out: LC50 (the source's name); outline: as §2

Q: Which GI50 [1] does the source give for `CC(C)CCC[C@@H](C)[C@H]1CC[C@H]2C3=CC[C@@H]4C(=O)C=CC(=O)[C@@H]4[C@@H]3CC[C@]12C` here?
A: 207 nM

Q: And the TGI [1]?
A: > 100000 nM

Q: What about the CC50 [2] of the same molecule?
A: > 100000 nM

Q: And the GI50 [3]?
A: 338 nM

Q: What about the TGI [3] of the same molecule?
A: > 100000 nM

Q: What about the GI50 [4] of the same molecule?
A: 28 nM

Q: What about the TGI [4] of the same molecule?
A: 86 nM

Q: And the GI50 [5]?
A: 545 nM

Q: What about the TGI [5] of the same molecule?
A: > 100000 nM

Q: And the GI50 [6]?
A: 141 nM

Q: What about the GI50 [7] of the same molecule?
A: 201 nM

Q: What about the TGI [7] of the same molecule?
A: 995 nM

Q: And the CC50 [8]?
A: > 100000 nM

Q: What about the CC50 [9] of the same molecule?
A: > 100000 nM

Q: What about the CC50 [10] of the same molecule?
A: > 100000 nM

Q: And the GI50 [11]?
A: 427 nM

Q: And the TGI [11]?
A: 2550 nM

Q: And the GI50 [12]?
A: 502 nM

Q: What about the TGI [12] of the same molecule?
A: > 100000 nM

Q: And the CC50 [13]?
A: > 100000 nM

Q: And the CC50 [14]?
A: > 100000 nM

Q: What about the CC50 [15] of the same molecule?
A: > 100000 nM

Q: What about the CC50 [16] of the same molecule?
A: > 100000 nM

Q: What about the GI50 [17] of the same molecule?
A: 312 nM

Q: And the TGI [17]?
A: > 100000 nM

Q: What about the GI50 [18] of the same molecule?
A: 189 nM

Q: And the TGI [18]?
A: > 100000 nM

Q: What about the CC50 [19] of the same molecule?
A: > 100000 nM

Q: And the GI50 [20]?
A: 337 nM

Q: And the TGI [20]?
A: > 100000 nM

Q: What about the GI50 [21] of the same molecule?
A: 630 nM

Q: And the TGI [21]?
A: > 100000 nM

Q: And the GI50 [22]?
A: 343 nM

Q: And the TGI [22]?
A: 1760 nM

Q: And the GI50 [23]?
A: 384 nM

Q: And the TGI [23]?
A: 1120 nM

Q: What about the GI50 [24] of the same molecule?
A: 55 nM

Q: And the TGI [24]?
A: 1030 nM

Q: And the GI50 [25]?
A: 212 nM

Q: And the TGI [25]?
A: > 100000 nM

Q: What about the GI50 [26] of the same molecule?
A: 752 nM

Q: What about the TGI [26] of the same molecule?
A: > 100000 nM

Q: And the CC50 [27]?
A: > 100000 nM

Q: What about the CC50 [28] of the same molecule?
A: > 100000 nM

Q: And the GI50 [29]?
A: 80 nM

Q: And the TGI [29]?
A: 220 nM

Q: And the CC50 [30]?
A: > 100000 nM

Q: What about the GI50 [31] of the same molecule?
A: 839 nM

Q: What about the TGI [31] of the same molecule?
A: > 100000 nM

Q: What about the CC50 [32] of the same molecule?
A: > 100000 nM

Q: What about the GI50 [33] of the same molecule?
A: 305 nM

Q: And the TGI [33]?
A: 849 nM

Q: And the CC50 [34]?
A: > 100000 nM

Q: What about the CC50 [35] of the same molecule?
A: > 100000 nM
